Data as given in the array DNA melting data of Ke et al. (doi:10.1101/2024.01.08.574731).

Columns and labels:
[1] = folding enthalpy; higher = less favourable; fluorescence melt of hairpins on a sequencing array, two-state fit; conditions: sodium 0.088 M
How it was run: (§1)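 Cy3 signals were normalised both to pre-quench Cy3 and to control constructs. They came from library hairpins carrying annealed Cy3 and quencher oligos on a sequenced MiSeq flow cell, imaged in 50 mM Na-HEPES pH 8.0, 25 mM NaCl, in 2.5 °C steps up to 60 °C. Bootstrapped two-state fits gave melting temperature and folding enthalpy, and four replicates were combined by inverse variance. Fitted temperatures were then raised by 9.35 °C to match UV melts.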

[2] = melting temperature; fluorescence melt of hairpins on a sequencing array, two-state fit, raised by 9.35 °C to match UV melts; conditions: sodium 0.088 M
How it was run: as §1

| Sequence | folding enthalpy [1] | Tm [2] |
| --- | --- | --- |
| GCGCGCCGAAAGGCCCGC (((.(((....))).))) | -32.2 kcal/mol | 68.5 °C |
| GCGCGCGAAAGCGCACGC ((((((....)))..))) | -11.7 kcal/mol | 67 °C |
| GCGCGCGAAAGCGGTCGC ((((((....)))..))) | -16.1 kcal/mol | 63.6 °C |
| GCGCGGACGAAAGTCCGC (((..(((....)))))) | -5.59 kcal/mol | 63.7 °C |
| GCGCGGCGAAAGCAGAGC ((.(.((....)).).)) | -25.1 kcal/mol | 63.8 °C |
| GCGCGGCGAAAGCAGGGC ((.(.((....)).).)) | -19.8 kcal/mol | 63.2 °C |
| GCGCGGCGAAAGCAGTGC ((.(.((....)).).)) | -29.1 kcal/mol | 65.5 °C |
| GCGCGGCGAAAGCATCGC (((..((....))..))) | -20.6 kcal/mol | 57.5 °C |
| GCGCGGCGAAAGCCAGGC ((..(((....)))..)) | -14.1 kcal/mol | 54.4 °C |
| GCGCGGCGAAAGCCCGGC ((..(((....)))..)) | -12.8 kcal/mol | 59.7 °C |
| GCGCGGCGAAAGCCTGGC ((..(((....)))..)) | -15.3 kcal/mol | 47.9 °C |
| GCGCGGCGAAAGCGACGC (((..((....))..))) | -15.2 kcal/mol | 63.2 °C |
| GCGCGGCGAAAGCGGAGC ((.(.((....)).).)) | -22.5 kcal/mol | 60.4 °C |
| GCGCGGCGAAAGCGGTGC ((.(.((....)).).)) | -31.2 kcal/mol | 65.2 °C |
| GCGCGGCGAAAGCTGGGC ((.(.((....)).).)) | -32.4 kcal/mol | 67.2 °C |
| GCGCGGTCGAAAGACCGC (((..(((....)))))) | -5.31 kcal/mol | 67 °C |
| GCGCGTCGAAAGACCGC (((.(((....)))))) | -32.8 kcal/mol | 67.3 °C |
| GCGCGTCGAAAGACTCGC (((.(((....))).))) | -38.7 kcal/mol | 58.4 °C |
| GCGCGTGGAAACATGCGC ((((.((....)).)))) | -40.2 kcal/mol | 67.9 °C |
| GCGCGTTCGAAAGAACGC (((..(((....)))))) | -6.28 kcal/mol | 68 °C |
| GCGCTACGAAAGTACGC (((.(((....)))))) | -32.2 kcal/mol | 55.3 °C |
| GCGCTAGGAAACTGGTGC ((.(.((....)).).)) | -28.9 kcal/mol | 44.3 °C |
| GCGCTCCGAAAGGAACGC (((.(((....))).))) | -46.8 kcal/mol | 65 °C |
| GCGCTCGAAAGAGCTCGC ((((((....)))..))) | -14.4 kcal/mol | 47.8 °C |

| Sequence | folding enthalpy [1] | Tm [2] |
| --- | --- | --- |
| GCGCTCGGAAACGAACGC (((.(((....))).))) | -38.5 kcal/mol | 55.7 °C |
| GCGCTGCCGAAAGGCCGC (((..(((....)))))) | -17.8 kcal/mol | 58.5 °C |
| GCGCTGCGAAAGCAAAGC ((..(((....)))..)) | -17.7 kcal/mol | 60 °C |
| GCGCTGCGAAAGCAACGC (((.(((....))).))) | -49 kcal/mol | 61.5 °C |
| GCGCTGCGAAAGCACCGC (((.(((....))).))) | -46.8 kcal/mol | 53.9 °C |
| GCGCTGCGAAAGCACTGC ((..(((....)))..)) | -16.8 kcal/mol | 41 °C |
| GCGCTGCGAAAGCCACGC (((..((....))..))) | -19.7 kcal/mol | 52.7 °C |
| GCGCTGCGAAAGCCCCGC (((..((....))..))) | -22.5 kcal/mol | 41.5 °C |
| GCGCTGCGAAAGCCGAGC ((.(.((....)).).)) | -23.2 kcal/mol | 50.8 °C |
| GCGCTGCGAAAGCCGGGC ((.(.((....)).).)) | -20.5 kcal/mol | 50.9 °C |
| GCGCTGCGAAAGCGCCGC (((..((....))..))) | -9.61 kcal/mol | 61.6 °C |
| GCGCTGCGAAAGCGTCGC (((..((....))..))) | -25.4 kcal/mol | 59.7 °C |
| GCGCTGGCGAAAGCCCGC (((..(((....)))))) | -17 kcal/mol | 55.5 °C |
| GCGCTGGGAAACCAACGC (((.(((....))).))) | -47.8 kcal/mol | 52.7 °C |
| GCGCTTCCGAAAGGACGC (((..(((....)))))) | -20.3 kcal/mol | 52 °C |
| GCGCTTGGAAACAAGCAC (.(((((....))))).) | -15.2 kcal/mol | 45.7 °C |
| GCGCTTGGAAACAGGTGC ((.(.((....)).).)) | -28.5 kcal/mol | 40.6 °C |
| GCGGAACCCCGC ((((....)))) | -21 kcal/mol | 51.3 °C |
| GCGGAACCCGC ((((...)))) | -20.8 kcal/mol | 53.8 °C |
| GCGGAACCGAAAGGTCGC (((..(((....)))))) | -27.7 kcal/mol | 54.7 °C |
| GCGGAAGGAAACTTCCAC (.(((((....))))).) | -15.9 kcal/mol | 37.4 °C |
| GCGGAATCCGC ((((...)))) | -23.4 kcal/mol | 51.7 °C |
| GCGGACACCGC ((((...)))) | -26.3 kcal/mol | 56.2 °C |
| GCGGACCCCCGC ((((....)))) | -34.6 kcal/mol | 53.3 °C |

| Sequence | folding enthalpy [1] | Tm [2] |
| --- | --- | --- |
| GCGGACGAAAGTCATCGC ((((((....)))..))) | -25.7 kcal/mol | 50.1 °C |
| GCGGACGAAAGTCCCGC ((((((....))).))) | -20.8 kcal/mol | 67.1 °C |
| GCGGACGAAAGTCGCCGC ((((((....)))..))) | -18.1 kcal/mol | 52.4 °C |
| GCGGACGCCCGC ((((....)))) | -20.1 kcal/mol | 56.1 °C |
| GCGGACTCCCGC ((((....)))) | -32.8 kcal/mol | 53.1 °C |
| GCGGAGACCCGC ((((....)))) | -20.5 kcal/mol | 52.8 °C |
| GCGGAGCGAAAGCAACGC (((..((....))..))) | -20.2 kcal/mol | 66.9 °C |
| GCGGAGCGAAAGCACGGC ((.(.((....)).).)) | -9.69 kcal/mol | 45.5 °C |
| GCGGAGCGAAAGCCACGC (((..((....))..))) | -15.7 kcal/mol | 58.4 °C |
| GCGGAGCGAAAGCCCAGC ((.(.((....)).).)) | -12.1 kcal/mol | 42.5 °C |
| GCGGAGCGAAAGCGCGGC ((.(.((....)).).)) | -15.3 kcal/mol | 58.6 °C |
| GCGGAGCGAAAGCTCTGC ((.((((....)))).)) | -35.8 kcal/mol | 68 °C |
| GCGGAGCGAAAGCTTTGC ((..(((....)))..)) | -14.3 kcal/mol | 45.5 °C |
| GCGGAGGGAAACCTTCGC (((.(((....))).))) | -46.5 kcal/mol | 56.5 °C |
| GCGGAGTCCGC ((((...)))) | -25.6 kcal/mol | 52.4 °C |
| GCGGAGTCGAAAGACCGC (((..(((....)))))) | -38 kcal/mol | 53.7 °C |
| GCGGATACCCGC ((((....)))) | -24.3 kcal/mol | 54.2 °C |
| GCGGATCCGAAAGGACGC (((..(((....)))))) | -25.6 kcal/mol | 53.3 °C |
| GCGGATCGAAAGATTCGC (((.(((....))).))) | -45.9 kcal/mol | 60.8 °C |
| GCGGATGCCCGC ((((....)))) | -14.4 kcal/mol | 55 °C |
| GCGGATGGAAACGTCCGC (((((.(....).))))) | -45.9 kcal/mol | 62.6 °C |
| GCGGATGGAAACGTCTGC ((.((.(....).)).)) | -28.1 kcal/mol | 44.3 °C |
| GCGGATTTCCGC ((((....)))) | -22.4 kcal/mol | 64.6 °C |
| GCGGCAATCCGC ((((....)))) | -21.9 kcal/mol | 52.3 °C |

| Sequence | folding enthalpy [1] | Tm [2] |
| --- | --- | --- |
| GCGGCACCCGC ((((...)))) | -21.9 kcal/mol | 56.4 °C |
| GCGGCACCGAAAGGTCGC (((..(((....)))))) | -21.1 kcal/mol | 54.4 °C |
| GCGGCACTCCGC ((((....)))) | -25.8 kcal/mol | 57.5 °C |
| GCGGCAGACCGC ((((....)))) | -23.2 kcal/mol | 56.2 °C |
| GCGGCAGGAAACCGCCAC (.(((.(....).))).) | -12.7 kcal/mol | 47.5 °C |
| GCGGCATCCGC ((((...)))) | -17.9 kcal/mol | 54.8 °C |
| GCGGCATTCCGC ((((....)))) | -23.7 kcal/mol | 56.1 °C |
| GCGGCCAACCGC ((((....)))) | -21.6 kcal/mol | 56.2 °C |
| GCGGCCACGAAAGTGCGC (((..(((....)))))) | -17.4 kcal/mol | 52.7 °C |
| GCGGCCATCCGC ((((....)))) | -18.5 kcal/mol | 60 °C |
| GCGGCCCCCGC ((((...)))) | -20.4 kcal/mol | 56.6 °C |
| GCGGCCCTCCGC ((((....)))) | -26.5 kcal/mol | 59.6 °C |
| GCGGCCGAAAGGCAACGC ((((((....)))..))) | -19.1 kcal/mol | 64.3 °C |
| GCGGCCGAAAGGCATCGC ((((((....)))..))) | -23 kcal/mol | 53.1 °C |
| GCGGCCGAAAGGCCACGC ((((((....)))..))) | -13.6 kcal/mol | 65.1 °C |
| GCGGCCGAAAGGCTCGC ((((((....))).))) | -23.5 kcal/mol | 68.8 °C |
| GCGGCGACCCGC ((((....)))) | -15.4 kcal/mol | 57.3 °C |
| GCGGCGATCCGC ((((....)))) | -16.7 kcal/mol | 54 °C |
| GCGGCGCCCCGC ((((....)))) | -16.4 kcal/mol | 52.7 °C |
| GCGGCGCCGAAAGGCCGC (((..(((....)))))) | -14.3 kcal/mol | 67.2 °C |
| GCGGCGCGAAAGCACGGC ((.(.((....)).).)) | -20.5 kcal/mol | 56.4 °C |
| GCGGCGCGAAAGCCCGGC ((.(.((....)).).)) | -14.6 kcal/mol | 59.8 °C |
| GCGGCGCGAAAGCGAAGC ((..(((....)))..)) | -29 kcal/mol | 68.1 °C |
